16 compounds from ChEMBL document CHEMBL1153588, “DNA sequence selectivity of hairpin polyamide turn units” (Bioorg Med Chem Lett, 2009) can be followed below.

What all share (format): nucleic-acid assay
For test [1], the system named is Nucleic Acid. In words: Binding affinity to 11mer DNA duplex 5'-CTCTGGCACAC-3' assessed as change in melting temperature by spectroscopic analysis. The gist of the method: (§1)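 Duplex melting temperatures were measured on a spectrophotometer with a thermo-controlled cell holder in 10 mM sodium cacodylate buffer.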
Test [2] relates to Nucleic Acid. Briefly: Binding affinity to 11mer DNA duplex 5'-CTCTGTTACCA-3' assessed as change in melting temperature by spectroscopic analysis. The gist of the method:
as §1

Test [3] deals with Nucleic Acid. In words: Binding affinity to 11mer DNA duplex 5'-CTATGTTACCA-3' assessed as change in melting temperature by spectroscopic analysis. The gist of the method: as §1
For test [4], the system named is Nucleic Acid. Briefly: Binding affinity to 11mer DNA duplex 5'-CTATGGTAGAC-3' assessed as change in melting temperature by spectroscopic analysis. The gist of the method:
as §1

Test [5] deals with Nucleic Acid. In words: Binding affinity to 5'-ATGGTT-3' in Escherichia coli pCDMF6 by DNase1 foot-printing titration method. The gist of the method: (§2)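 The plasmid target was built by ligating an annealed synthetic oligonucleotide pair carrying the tandem match sites. A primer was 5'-end-labelled with ³²P, and binding was measured by DNase I footprinting titrations.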
The subject of test [6] is Nucleic Acid. Briefly: Binding affinity to 5'-ATGGTA-3' in Escherichia coli pCDMF6 by DNase1 foot-printing titration method. The gist of the method: as §2
The subject of test [7] is Nucleic Acid. In words: Binding affinity to 5'-ATGGTTC-3' in Escherichia coli pCDMF6 by DNase1 foot-printing titration method. The gist of the method: as §2
The test system of test [8] is Nucleic Acid. In words: Binding affinity to 5'-ATGGTG-3' in Escherichia coli pCDMF6 by DNase1 foot-printing titration method. The gist of the method: as §2

As a reminder, the ΔTm is the shift of the melting midpoint relative to a reference.

`CN(C)CCCNC(=O)CCNC(=O)c1cc(NC(=O)c2cc(NC(=O)c3nc(NC(=O)C[C@@H](N)CNC(=O)c4cc(NC(=O)c5nc(NC(=O)c6nccn6C)cn5C)cn4C)cn3C)cn2C)cn1C`: the ΔTm with Nucleic Acid [1] was found to be 6.7 °C.

In the case of `CN(C)CCCNC(=O)CCNC(=O)c1cc(NC(=O)c2cc(NC(=O)c3cc(NC(=O)C[C@@H](N)CNC(=O)c4cc(NC(=O)c5cc(NC(=O)c6nccn6C)cn5C)cn4C)cn3C)cn2C)cn1C`, the ΔTm amounted to 13 °C with Nucleic Acid [2] and 18 °C in the test with Nucleic Acid [3].

`CN(C)CCCNC(=O)CCNC(=O)c1cc(NC(=O)c2cc(NC(=O)c3nc(NC(=O)C[C@H](N)CNC(=O)c4cc(NC(=O)c5nc(NC(=O)c6nccn6C)cn5C)cn4C)cn3C)cn2C)cn1C`: the thermal shift (ΔTm) with Nucleic Acid [1] turned out to be 6 °C.

In the case of `CN(C)CCCNC(=O)CCNC(=O)c1cc(NC(=O)c2cc(NC(=O)c3cc(NC(=O)[C@H](O)CCNC(=O)c4cc(NC(=O)c5nc(NC(=O)c6nccn6C)cn5C)cn4C)cn3C)cn2C)cn1C`, the ΔTm with Nucleic Acid [4] was 10 °C.

As for `CN(C)CCCNC(=O)CCNC(=O)c1cc(NC(=O)c2cc(NC(=O)c3cc(NC(=O)C[C@H](N)CNC(=O)c4cc(NC(=O)c5nc(NC(=O)c6nccn6C)cn5C)cn4C)cn3C)cn2C)cn1C`, the shift in melting temperature (ΔTm) in the test on Nucleic Acid [4] turned out to be 14.7 °C. Besides, the Ka with Nucleic Acid [5] was 1.1 ×10⁹ /M; in the test on Nucleic Acid [6] it was 1.3 ×10⁹ /M; with Nucleic Acid [7], 6 ×10⁷ /M; in the test on Nucleic Acid [8], under 1 ×10⁷ /M.

In the case of `CN(C)CCCNC(=O)CCNC(=O)c1cc(NC(=O)c2cc(NC(=O)c3cc(NC(=O)[C@@H](F)CCNC(=O)c4cc(NC(=O)c5nc(NC(=O)c6nccn6C)cn5C)cn4C)cn3C)cn2C)cn1C`, in the test on Nucleic Acid [4], the thermal shift (ΔTm) is 7.9 °C.

In the case of `CN(C)CCCNC(=O)CCNC(=O)c1cc(NC(=O)c2cc(NC(=O)c3cc(NC(=O)[C@H](F)CCNC(=O)c4cc(NC(=O)c5nc(NC(=O)c6nccn6C)cn5C)cn4C)cn3C)cn2C)cn1C`, the ΔTm in the test with Nucleic Acid [4] worked out at 8.3 °C.

Consider `CN(C)CCCNC(=O)CCNC(=O)c1cc(NC(=O)c2cc(NC(=O)c3nc(NC(=O)[C@H](N)CCNC(=O)c4cc(NC(=O)c5nc(NC(=O)c6nccn6C)cn5C)cn4C)cn3C)cn2C)cn1C`, for which the shift in melting temperature (ΔTm) in the test with Nucleic Acid [1] was found to be 8.3 °C.

`CC(=O)N[C@@H](CNC(=O)c1cc(NC(=O)c2nc(NC(=O)c3nccn3C)cn2C)cn1C)CC(=O)Nc1cc(C(=O)Nc2cc(C(=O)Nc3cc(C(=O)NCCC(=O)NCCCN(C)C)n(C)c3)n(C)c2)n(C)c1`: the ΔTm in the test on Nucleic Acid [4] was found to be 12.2 °C. Further, the Ka in the test on Nucleic Acid [5] was 2 ×10⁹ /M; with Nucleic Acid [6], 5.2 ×10⁹ /M; in the test with Nucleic Acid [7] it was 8.9 ×10⁷ /M; with Nucleic Acid [8], under 1 ×10⁷ /M.

On to `CN(C)CCCNC(=O)CCNC(=O)c1cc(NC(=O)c2cc(NC(=O)c3cc(NC(=O)CCCNC(=O)c4cc(NC(=O)c5nc(NC(=O)c6nccn6C)cn5C)cn4C)cn3C)cn2C)cn1C`, for which the ΔTm with Nucleic Acid [4] amounted to 9.2 °C. In addition, the Ka was 2.1 ×10⁸ /M with Nucleic Acid [5], 2 ×10⁸ /M in the test on Nucleic Acid [6], under 1 ×10⁷ /M in the test on Nucleic Acid [7] and under 1 ×10⁷ /M in the test on Nucleic Acid [8].

On to `CN(C)CCCNC(=O)CCNC(=O)c1cc(NC(=O)c2cc(NC(=O)c3cc(NC(=O)C[C@H](N)CNC(=O)c4cc(NC(=O)c5cc(NC(=O)c6nccn6C)cn5C)cn4C)cn3C)cn2C)cn1C`, for which the values for the thermal shift (ΔTm) with Nucleic Acid [2] and with Nucleic Acid [3] were 11.6 °C and 17 °C, respectively.

As for `CN(C)CCCNC(=O)CCNC(=O)c1cc(NC(=O)c2cc(NC(=O)c3cc(NC(=O)[C@H](N)CCNC(=O)c4cc(NC(=O)c5nc(NC(=O)c6nccn6C)cn5C)cn4C)cn3C)cn2C)cn1C`, the ΔTm in the test on Nucleic Acid [4] was 14.7 °C. Moreover, the Ka with Nucleic Acid [5] was 1.6 ×10⁹ /M; in the test with Nucleic Acid [6] it was 1.7 ×10⁹ /M; in the test on Nucleic Acid [7] it was 3.9 ×10⁷ /M; in the test on Nucleic Acid [8], under 1 ×10⁷ /M.

Regarding `CN(C)CCCNC(=O)CCNC(=O)c1cc(NC(=O)c2cc(NC(=O)c3cc(NC(=O)[C@@H](O)CCNC(=O)c4cc(NC(=O)c5nc(NC(=O)c6nccn6C)cn5C)cn4C)cn3C)cn2C)cn1C`, in the test with Nucleic Acid [4], the thermal shift (ΔTm) came out at 5.8 °C.

In the case of `CC(=O)N[C@H](CCNC(=O)c1cc(NC(=O)c2nc(NC(=O)c3nccn3C)cn2C)cn1C)C(=O)Nc1cc(C(=O)Nc2cc(C(=O)Nc3cc(C(=O)NCCC(=O)NCCCN(C)C)n(C)c3)n(C)c2)n(C)c1`, in the test with Nucleic Acid [4], the ΔTm worked out at 10.1 °C. Moreover, the Ka with Nucleic Acid [5] was 3.2 ×10⁸ /M; in the test on Nucleic Acid [6], 2.1 ×10⁸ /M; with Nucleic Acid [7], under 1 ×10⁷ /M; in the test with Nucleic Acid [8] it was under 1 ×10⁷ /M.

Regarding `CN(C)CCCNC(=O)CCNC(=O)c1cc(NC(=O)c2cc(NC(=O)c3cc(NC(=O)C[C@@H](N)CNC(=O)c4cc(NC(=O)c5nc(NC(=O)c6nccn6C)cn5C)cn4C)cn3C)cn2C)cn1C`, the shift in melting temperature (ΔTm) in the test on Nucleic Acid [4] is 14.9 °C. Moreover, the Ka with Nucleic Acid [5] was 3.3 ×10⁹ /M; in the test with Nucleic Acid [6], 1.8 ×10⁹ /M; in the test with Nucleic Acid [7], 5 ×10⁷ /M; with Nucleic Acid [8] it was under 1 ×10⁷ /M.

As to `CN(C)CCCNC(=O)CCNC(=O)c1cc(NC(=O)c2cc(NC(=O)c3cc(NC(=O)[C@H](N)CCNC(=O)c4cc(NC(=O)c5cc(NC(=O)c6nccn6C)cn5C)cn4C)cn3C)cn2C)cn1C`, the ΔTm in the test with Nucleic Acid [2] turned out to be 10.9 °C; in the test with Nucleic Acid [3] it was 15.9 °C.
